According to ChEMBL document CHEMBL5712908, “A genome-wide RNAi screen reveals essential therapeutic targets of breast cancer stem cells” (2019):
Calls of active or inactive are those of the source. The calls are words filed in the database; no cut-off is given here.

Experiments:
SUM-159-PT [1] = experiment: Antitumor activity against human SUM159 cells assessed as K-score by measuring ALDHbr cells by LSR2 cytometer; type: functional
Outline: (§1)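 Cell lines exposed for 72 h in adherent culture to a range of concentrations centred on the MTS-derived IC50. ALDHbr proportion measured by ALDEFLUOR flow cytometry (LSR2). K-score is the linear regression coefficient, on log10-transformed doses, between the untreated condition and the dose predicted to give a 50% decrease or increase in ALDHbr proportion versus control.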

SUM-159-PT [2] = experiment: Anticancer activity against human SUM159 cells assessed as decrease in primary tumor sphere formation incubated for 72 hrs by Extreme limiting dilution analysis; type: functional, cell-based
Outline: (§2)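 Cells drug-treated in adherent culture for 72 h, then plated as single cells in ultra-low attachment 96-well plates in serum-free mammary epithelium basal medium. Plating at 25/10/5/3/2/1 cells per well, 18–36 wells per condition. Wells with ≥1 sphere after 10 days scored positive. Secondary spheres were made by dissociating primary spheres. Frequency by ELDA; n = 4; pairwise chi-square test.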

Breast cancer cell line [3] = experiment: Synergistic antitumor activity against human CRCM494 negative breast cancer cells orthotopically xenografted in NSG mouse model of PDX assessed as reduction ALDHbr cells at 3 mg/kg, ip daily for 14 days cotreated with JQ1 by LSR2 cytometer analysis; type: functional; details: time 14 day
Breast cancer cell line [4] = experiment: Antitumor activity against human CRCM434 negative breast cancer cells orthotopically xenografted in NSG mouse model of PDX assessed as reduction ALDHbr cells at 3 mg/kg, ip daily for 14 days by LSR2 cytometer analysis; type: functional, organism-based; details: time 14.0 day
Outline: (§3)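 Chemo-naïve triple-negative PDX cells injected at 100,000 per fat pad, two fat pads per NSG mouse. At ~80 mm³ tumours, mice received i.p. 3 mg/kg daily for 14 days or 50 mg/kg 5 of 7 days for 2 weeks; placebo was DMSO/HPCD 10% (1:9). Five mice (10 tumours) per group. Tumour growth monitored; after 2 weeks tumours dissociated, mouse cells excluded via anti-H2Kd, ALDHbr measured by ALDEFLUOR flow cytometry and normalised to vehicle.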

[5] = Antitumor activity against human S68 cells assessed as K-score by measuring ALDHbr cells by LSR2 cytometer; type: functional; outline: as §1
Breast cancer cell line [6] = experiment: Antitumor activity against human reimplanted CRCM434 negative breast cancer cells orthotopically xenografted in NSG mouse model of PDX assessed as reduction tumor volume at 3 mg/kg, ip daily for 14 days by limiting dilation analysis; type: functional, organism-based; details: time 14.0 day
Outline: (§4)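 After 2 weeks of i.p. treatment (3 mg/kg daily or 50 mg/kg 5 of 7 days), dissociated PDX tumour cells reimplanted into secondary NSG mice at 50, 500 or 5,000 cells. A mouse counted as tumour-bearing once a tumour reached 10 mm. bCSC frequency per 10,000 cells estimated by ELDA; pairwise chi-square test.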

Breast cancer cell line [7] = experiment: Antitumor activity against human reimplanted CRCM404 negative breast cancer cells orthotopically xenografted in NSG mouse model of PDX assessed as reduction tumor volume at 3 mg/kg, ip daily for 14 days by limiting dilation analysis; type: functional, organism-based; details: time 14.0 day; outline: as §4
Breast cancer cell line [8] = experiment: Antitumor activity against human CRCM404 negative breast cancer cells orthotopically xenografted in NSG mouse model of PDX assessed as reduction in tumor volume at 3 mg/kg, ip daily for 14 days; type: functional, organism-based; details: time 14.0 day; outline: as §3
Breast cancer cell line [9] = experiment: Synergistic antitumor activity against human CRCM404 negative breast cancer cells orthotopically xenografted in NSG mouse model of PDX assessed as reduction ALDHbr cells at 3 mg/kg, ip daily for 14 days cotreated with JQ1 by LSR2 cytometer analysis; type: functional; details: time 14 day
Breast cancer cell line [10] = experiment: Antitumor activity against human CRCM494 negative breast cancer cells orthotopically xenografted in NSG mouse model of PDX assessed as reduction ALDHbr cells at 3 mg/kg, ip daily for 14 days by LSR2 cytometer analysis; type: functional, organism-based; details: time 14.0 day; outline: as §3
Breast cancer cell line [11] = experiment: Synergistic antitumor activity against human CRCM434 negative breast cancer cells orthotopically xenografted in NSG mouse model of PDX assessed as reduction ALDHbr cells at 3 mg/kg, ip daily for 14 days cotreated with JQ1 by LSR2 cytometer analysis; type: functional; details: time 14 day
SUM-159-PT [12] = experiment: Induction of apoptosis in human SUM159 cells expressing ALDHbr upto 5 uM incubated for 72 hrs by ALDEFLUOR/YO-PRO-3/ Hoechst 33342 staining based high content imaging microscopic analysis; type: functional, cell-based
Outline: (§5)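 SUM159 at 3,000 cells/well on collagen plates, dosed at 6, 24 and 48 h post-seeding; 0.1% DMSO negative control, cisplatin positive control. At 72 h stained 30 min at 37°C with ALDEFLUOR, YO-PRO-3 and Hoechst 33342, then imaged ice-cold. YO-PRO-3-positive nuclei (above untreated signal) counted over total cells, per ALDHbr/ALDH- subpopulation; n = 6.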

Breast cancer cell line [13] = experiment: Antitumor activity against human reimplanted CRCM494 negative breast cancer cells orthotopically xenografted in NSG mouse model of PDX assessed as reduction tumor volume at 3 mg/kg, ip daily for 14 days by limiting dilation analysis; type: functional, organism-based; details: time 14.0 day; outline: as §4
SUM-159-PT [14] = experiment: Induction of apoptosis in human SUM159 cells expressing ALDH upto 5 uM incubated for 72 hrs by ALDEFLUOR/YO-PRO-3/ Hoechst 33342 staining based high content imaging microscopic analysis; type: functional, cell-based; outline: as §5
SUM149PT = experiment: Antitumor activity against human SUM149 cells assessed as K-score by measuring ALDHbr cells by LSR2 cytometer; type: functional; outline: as §1
Breast cancer cell line [15] = experiment: Antitumor activity against human CRCM434 negative breast cancer cells orthotopically xenografted in NSG mouse model of PDX assessed as reduction in tumor volume at 3 mg/kg, ip daily for 14 days; type: functional, organism-based; details: time 14.0 day; outline: as §3
SUM-159-PT [16] = experiment: Synergistic anticancer activity against human SUM159 cells assessed as decrease in secondary tumor sphere formation at 62 nM incubated for 72 hrs in presence of JQ1 by Extreme limiting dilution analysis; type: functional
Outline: (§6)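 72 h adherent pretreatment (Sal/JQ1 62 nM/62 nM; docetaxel added at 2 nM where used), then single cells plated in ultra-low attachment 96-well plates in serum-free mammary epithelium basal medium at 25/10/5/3/2/1 cells/well (18–36 wells/condition). Wells with ≥1 sphere after 10 days scored positive; sphere-forming frequency by ELDA. Secondary spheres from dissociated primary spheres. n = 4; pairwise chi-square.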

SUM-159-PT [17] = experiment: Anticancer activity against human SUM159 cells expressing BFP assessed as reduction in ALDHbr cell at 5 to 500 nM by LSR2 cytometer analysis; type: functional, cell-based; details: dose 5-500 nM
Breast cancer cell line [18] = experiment: Antitumor activity against human CRCM494 negative breast cancer cells orthotopically xenografted in NSG mouse model of PDX assessed as reduction in tumor volume at 3 mg/kg, ip daily for 14 days; type: functional, organism-based; details: time 14.0 day; outline: as §3
SUM-159-PT [19] = experiment: Anticancer activity against human SUM159 cells expressing BFP assessed as reduction in ALDHbr cell at 50 nM by LSR2 cytometer analysis; type: functional
SUM-159-PT [20] = experiment: Anticancer activity against human SUM159 cells assessed as effect on RFP+/BFP+ cell ratio upto 5 uM after 72 hrs by […]; type: functional, cell-based
MDA-MB-436 = experiment: Antitumor activity against human MDA-MB-436 cells assessed as K-score by measuring ALDHbr cells by LSR2 cytometer; type: functional; outline: as §1
SUM-159-PT [21] = experiment: Synergistic anticancer activity against human SUM159 cells expressing BFP assessed as reduction in ALDHbr cell 50 nM in presence of JQ1 by LSR2 cytometer analysis; type: functional
Breast cancer cell line [22] = experiment: Antitumor activity against human CRCM404 negative breast cancer cells orthotopically xenografted in NSG mouse model of PDX assessed as reduction ALDHbr cells at 3 mg/kg, ip daily for 14 days by LSR2 cytometer analysis; type: functional, organism-based; details: time 14.0 day; outline: as §3
SUM-159-PT [23] = experiment: Anticancer activity against human SUM159 cells assessed as decrease in secondary tumor sphere formation incubated for 72 hrs by Extreme limiting dilution analysis; type: functional, cell-based; outline: as §2
[24] = Antitumor activity against human BrCa-MZ-01 cells assessed as K-score by measuring ALDHbr cells by LSR2 cytometer; type: functional; outline: as §1
SUM-159-PT [25] = experiment: Synergistic anticancer activity against human SUM159 cells assessed as decrease in primary tumor sphere formation at 62 nM incubated for 72 hrs in presence of JQ1 by Extreme limiting dilution analysis; type: functional; outline: as §6

For `CC[C@@H](C(=O)[C@@H](C)[C@@H](O)[C@H](C)[C@@H]1O[C@@H]([C@@H](CC)C(=O)O)CC[C@@H]1C)[C@H]1O[C@]2(C=C[C@@H](O)[C@]3(CC[C@@](C)([C@H]4CC[C@](O)(CC)[C@H](C)O4)O3)O2)[C@H](C)C[C@@H]1C` [SALINOMYCIN], the Activity (SUM-159-PT [1]) was -0.14, the Activity (SUM-159-PT [2]) was “Active” and the “fold change (FC)” value (Breast cancer cell line [3]) was 2. The Activity (Breast cancer cell line [4]) was “Active”, the Activity [5] was -0.19 and the Activity (Breast cancer cell line [6]) was “Active”. For the same molecule, the Activity (Breast cancer cell line [7]) was “Active”, the Activity (Breast cancer cell line [8]) was “inactive” and the “fold change (FC)” value (Breast cancer cell line [9]) was 2. The Activity (Breast cancer cell line [10]) was “Active”, the “fold change (FC)” value (Breast cancer cell line [11]) was 2 and the Activity (SUM-159-PT [12]) was “Active”. The Activity (Breast cancer cell line [13]) was “Active”, the Activity (SUM-159-PT [14]) was “Active” and the Activity (SUM149PT) was -0.06. For the same molecule, the Activity (Breast cancer cell line [15]) was “inactive”, the “fold change (FC)” value (SUM-159-PT [16]) was 5.4 and the Activity (SUM-159-PT [17]) was “Active”. For the same molecule, the Activity (Breast cancer cell line [18]) was “inactive”, the “fold change (FC)” value (SUM-159-PT [19]) was 2 and the Activity (SUM-159-PT [20]) was “inactive”. The Activity (MDA-MB-436) was -0.12, the “fold change (FC)” value (SUM-159-PT [21]) was 4 and the Activity (Breast cancer cell line [22]) was “Active”. For the same molecule, the Activity (SUM-159-PT [23]) was “Active”, the Activity [24] was -0.07 and the “fold change (FC)” value (SUM-159-PT [25]) was 2.4.
